According to ChEMBL document CHEMBL1129264, “Mercaptoacyl dipeptides as orally active dual inhibitors of angiotensin-converting enzyme and neutral endopeptidase” (1996):

How the values were obtained:
[1] = target: T1, Angiotensin-converting enzyme (Rattus norvegicus) (UniProt P47820); experiment: Compound was tested for plasma inhibition of Angiotensin I converting enzyme activity in the conscious rat. Expressed as Inhibition of AI pressor response at 4 hr at a dose of 14.4 mg/kg po; format: organism-based; set-up: dose 14.4 mg/kg
T1 sequence (whole entry): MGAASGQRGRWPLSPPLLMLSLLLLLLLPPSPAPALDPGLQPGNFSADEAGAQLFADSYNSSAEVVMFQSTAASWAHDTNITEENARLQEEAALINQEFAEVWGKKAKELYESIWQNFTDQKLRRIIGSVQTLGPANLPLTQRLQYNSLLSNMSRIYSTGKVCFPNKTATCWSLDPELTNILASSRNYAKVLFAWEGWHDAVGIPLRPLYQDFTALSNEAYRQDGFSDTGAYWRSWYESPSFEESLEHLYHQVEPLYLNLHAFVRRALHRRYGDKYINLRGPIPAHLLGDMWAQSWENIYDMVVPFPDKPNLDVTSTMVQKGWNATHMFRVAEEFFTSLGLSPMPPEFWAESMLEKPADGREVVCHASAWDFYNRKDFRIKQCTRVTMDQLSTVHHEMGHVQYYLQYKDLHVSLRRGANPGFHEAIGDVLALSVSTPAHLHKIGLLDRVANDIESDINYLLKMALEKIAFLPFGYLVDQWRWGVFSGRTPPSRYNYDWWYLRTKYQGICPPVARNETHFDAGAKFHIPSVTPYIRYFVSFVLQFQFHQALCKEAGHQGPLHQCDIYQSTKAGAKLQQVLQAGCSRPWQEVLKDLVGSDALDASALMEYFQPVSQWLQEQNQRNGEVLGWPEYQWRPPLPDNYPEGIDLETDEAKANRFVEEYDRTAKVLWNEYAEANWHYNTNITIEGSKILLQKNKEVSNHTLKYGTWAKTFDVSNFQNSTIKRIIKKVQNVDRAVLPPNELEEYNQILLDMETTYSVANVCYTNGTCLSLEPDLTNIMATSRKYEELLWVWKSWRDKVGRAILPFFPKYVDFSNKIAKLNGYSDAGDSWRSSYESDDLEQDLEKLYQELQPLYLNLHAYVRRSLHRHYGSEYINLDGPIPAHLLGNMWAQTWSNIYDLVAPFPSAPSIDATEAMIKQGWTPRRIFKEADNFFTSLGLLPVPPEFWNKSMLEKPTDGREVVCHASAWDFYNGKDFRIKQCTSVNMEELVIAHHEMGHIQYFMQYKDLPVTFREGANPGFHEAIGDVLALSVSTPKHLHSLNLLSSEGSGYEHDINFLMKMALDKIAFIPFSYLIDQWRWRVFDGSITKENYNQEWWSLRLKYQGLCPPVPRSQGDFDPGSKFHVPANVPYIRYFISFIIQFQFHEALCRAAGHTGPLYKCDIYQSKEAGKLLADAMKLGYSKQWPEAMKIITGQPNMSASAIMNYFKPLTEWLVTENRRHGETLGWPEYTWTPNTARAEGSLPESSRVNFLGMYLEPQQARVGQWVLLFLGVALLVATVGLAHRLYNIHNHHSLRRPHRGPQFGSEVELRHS
Summary of the method: (§1)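 Male conscious normotensive Sprague-Dawley rats (275-390 g), prepared under methohexital sodium (75 mg/kg ip) with femoral arterial and venous catheters. The next day, pressor responses to three angiotensin-I challenges (300 ng/kg iv) were recorded. Compound was then given orally and angiotensin-I challenges were repeated at set times. Percent inhibition is relative to the mean of the three baseline responses.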

[2] = target: T1, Angiotensin-converting enzyme (Rattus norvegicus); experiment: Compound was tested for plasma inhibition of Angiotensin I converting enzyme activity in the conscious rat. Expressed as Inhibition of AI pressor response at 1 hr at a dose of 14.4 mg/kg po; format: organism-based; set-up: dose 14.4 mg/kg
Summary of the method: (§2)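 Male conscious normotensive Sprague-Dawley rats (275-390 g), given femoral arterial and venous catheters under methohexital sodium (75 mg/kg ip) anesthesia. Next day, pressor responses to three angiotensin-I challenges (300 ng/kg iv) recorded by direct arterial pressure. Compound then dosed orally, and AI challenge repeated at set times. Each post-dose response compared with the mean of the three baseline responses, giving % inhibition.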

[3] = target: T1, Angiotensin-converting enzyme (Rattus norvegicus); experiment: Compound was tested for plasma inhibition of Angiotensin I converting enzyme activity in the conscious rat. Expressed as Inhibition of AI pressor response at 6 hr at a dose of 14.4 mg/kg po; format: organism-based; set-up: dose 14.4 mg/kg; summary of the method: as §1
[4] = target: T1, Angiotensin-converting enzyme (Rattus norvegicus); experiment: Compound was tested for plasma inhibition of Angiotensin I converting enzyme activity in the conscious rat. Expressed as Inhibition of AI pressor response at 2 hr at a dose of 14.4 mg/kg po; format: organism-based; set-up: dose 14.4 mg/kg; summary of the method: as §2
[5] = target: T1, Angiotensin-converting enzyme (Rattus norvegicus); experiment: Compound was tested for plasma inhibition of Angiotensin I converting enzyme activity in the conscious rat. Expressed as Inhibition of AI pressor response at 1 hr at a dose of 12.1 mg/kg po; format: organism-based; set-up: dose 12.1 mg/kg; summary of the method: as §2
[6] = target: T1, Angiotensin-converting enzyme (Rattus norvegicus); experiment: Compound was tested for plasma inhibition of Angiotensin I converting enzyme activity in the conscious rat. Expressed as Inhibition of AI pressor response at 2 hr at a dose of 12.1 mg/kg po; format: organism-based; set-up: dose 12.1 mg/kg; summary of the method: as §2
[7] = target: T1, Angiotensin-converting enzyme (Rattus norvegicus); experiment: Compound was tested for plasma inhibition of Angiotensin I converting enzyme activity in the conscious rat. Expressed as Inhibition of AI pressor response at 6 hr at a dose of 12.1 mg/kg po; format: organism-based; set-up: dose 12.1 mg/kg; summary of the method: as §1
[8] = target: T1, Angiotensin-converting enzyme (Rattus norvegicus); experiment: Compound was tested for plasma inhibition of Angiotensin I converting enzyme activity in the conscious rat. Expressed as Inhibition of AI pressor response at 4 hr at a dose of 12.1 mg/kg po; format: organism-based; set-up: dose 12.1 mg/kg; summary of the method: as §2
[9] = target: T1, Angiotensin-converting enzyme (Rattus norvegicus); experiment: Compound was tested for plasma inhibition of Angiotensin I converting enzyme activity in the conscious rat. Expressed as Inhibition of AI pressor response at 1 hr at a dose of 14.5 mg/kg po; format: organism-based; set-up: dose 14.5 mg/kg; summary of the method: as §2
[10] = target: T1, Angiotensin-converting enzyme (Rattus norvegicus); experiment: Compound was tested for plasma inhibition of Angiotensin I converting enzyme activity in the conscious rat. Expressed as Inhibition of AI pressor response at 6 hr at a dose of 14.5 mg/kg po; format: organism-based; set-up: dose 14.5 mg/kg; summary of the method: as §1
[11] = target: T1, Angiotensin-converting enzyme (Rattus norvegicus); experiment: Compound was tested for plasma inhibition of Angiotensin I converting enzyme activity in the conscious rat. Expressed as Inhibition of AI pressor response at 4 hr at a dose of 14.5 mg/kg po; format: organism-based; set-up: dose 14.5 mg/kg; summary of the method: as §1
[12] = target: T1, Angiotensin-converting enzyme (Rattus norvegicus); experiment: Compound was tested for plasma inhibition of Angiotensin I converting enzyme activity in the conscious rat. Expressed as Inhibition of AI pressor response at 2 hr at a dose of 14.5 mg/kg po; format: organism-based; set-up: dose 14.5 mg/kg; summary of the method: as §2
[13] = target: T1, Angiotensin-converting enzyme (Rattus norvegicus); experiment: Compound was tested for plasma inhibition of Angiotensin I converting enzyme activity in the conscious rat. Expressed as Inhibition of AI pressor response at 2 hr at a dose of 11.7 mg/kg po; format: organism-based; set-up: dose 11.7 mg/kg; summary of the method: as §2
Rattus norvegicus [14] = experiment: Plasma ANF Concentration in the Conscious Rat at a dose of 11.7(po)mg/kg at 1 h; format: functional
Summary of the method: (§3)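 Male Sprague-Dawley rats (275-390 g) received femoral artery and vein catheters under ketamine (150 mg/kg)/acepromazine and recovered for 24 h, tethered, before study conscious. ratANF(99-126) was infused at 450 ng/kg/min iv for 5 h. Baseline blood was drawn at 60 min into the infusion, then compound was given po.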

[15] = target: T1, Angiotensin-converting enzyme (Rattus norvegicus); experiment: Compound was tested for plasma inhibition of Angiotensin I converting enzyme activity in the conscious rat. Expressed as Inhibition of AI pressor response at 6 hr at a dose of 11.7 mg/kg po; format: organism-based; set-up: dose 11.7 mg/kg; summary of the method: as §1
Rattus norvegicus [16] = experiment: Plasma ANF Concentration in the Conscious Rat at a dose of 11.7(po)mg/kg at 2 h; format: functional; summary of the method: as §3
[17] = target: T1, Angiotensin-converting enzyme (Rattus norvegicus); experiment: Compound was tested for plasma inhibition of Angiotensin I converting enzyme activity in the conscious rat. Expressed as Inhibition of AI pressor response at 4 hr at a dose of 11.7 mg/kg po; format: organism-based; set-up: dose 11.7 mg/kg; summary of the method: as §2
Rattus norvegicus [18] = experiment: Plasma ANF Concentration in the Conscious Rat at a dose of 11.7(po)mg/kg at 4 h; format: functional; summary of the method: as §3
Rattus norvegicus [19] = experiment: Plasma ANF Concentration in the Conscious Rat at a dose of 11.7(po)mg/kg at 0.5 h; format: functional; summary of the method: as §3
[20] = target: T1, Angiotensin-converting enzyme (Rattus norvegicus); experiment: Compound was tested for plasma inhibition of Angiotensin I converting enzyme activity in the conscious rat. Expressed as Inhibition of AI pressor response at 1 hr at a dose of 11.7 mg/kg po; format: organism-based; set-up: dose 11.7 mg/kg; summary of the method: as §2

| SMILES | inhibition [1] | inhibition [2] | inhibition [3] | inhibition [4] | inhibition [9] | inhibition [10] | inhibition [11] | inhibition [12] | other results |
| --- | --- | --- | --- | --- | --- | --- | --- | --- | --- |
| CCOC(=O)[C@H](Cc1ccc(OC(=O)c2cccs2)cc1)NC(=O)C1(NC(=O)[C@H](SC(C)=O)C(C)C)CCCC1 | 36% | 29% | 26% | 37% | – | – | – | – | – |
| CC(=O)S[C@@H](C(=O)NC1(C(=O)N[C@@H](Cc2ccc(O)cc2)C(=O)OC(C)C)CCCC1)C(C)C | – | – | – | – | – | – | – | – | inhibition [5]: 67%; inhibition [6]: 85%; inhibition [7]: 78%; inhibition [8]: 81% |
| CCCCOC(=O)[C@H](Cc1ccc(O)cc1)NC(=O)C1(NC(=O)[C@H](SC(=O)CN2CCCCC2)C(C)C)CCCC1 | 50% | 65% | 26% | 55% | – | – | – | – | – |
| CCOC(=O)CC(=O)Oc1ccc(C[C@H](NC(=O)C2(NC(=O)[C@H](SC(C)=O)C(C)C)CCCC2)C(=O)OCC)cc1 | – | – | – | – | 88% | 73% | 82% | 78% | – |
| CCCCOC(=O)[C@H](Cc1ccc(O)cc1)NC(=O)C1(NC(=O)[C@H](SC(=O)CN2CCOCC2)C(C)C)CCCC1 | – | – | – | – | 57% | 12% | 34% | 53% | – |
| CCOC(=O)[C@H](Cc1ccc(OC)cc1)NC(=O)C1(NC(=O)[C@H](SC(C)=O)C(C)C)CCCC1 | – | – | – | – | – | – | – | – | inhibition [13]: 81%; Control (Rattus norvegicus [14]): 346%; inhibition [15]: 77%; Control (Rattus norvegicus [16]): 250%; inhibition [17]: 79%; Control (Rattus norvegicus [18]): 251%; Control (Rattus norvegicus [19]): 275%; inhibition [20]: 73% |
